Sampled rows, rich in hits. Any-hit rate of the full collection: about 2.2%.
FLuc inhib CS: firefly luciferase enzyme inhibitors, primary screen, artefact control for luciferase-based inhibitor screens, biochemical, luminescence, ATPLite; Luciferin 4-monooxygenase (Photinus pyralis), P08659; 10 min; inhibition, % at 10 µM; 1.5% of 200,000 active;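 active = inhibition above about 50% when tested at 10 µM, limit read from the data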
Target sequence (P08659 whole entry, looked up): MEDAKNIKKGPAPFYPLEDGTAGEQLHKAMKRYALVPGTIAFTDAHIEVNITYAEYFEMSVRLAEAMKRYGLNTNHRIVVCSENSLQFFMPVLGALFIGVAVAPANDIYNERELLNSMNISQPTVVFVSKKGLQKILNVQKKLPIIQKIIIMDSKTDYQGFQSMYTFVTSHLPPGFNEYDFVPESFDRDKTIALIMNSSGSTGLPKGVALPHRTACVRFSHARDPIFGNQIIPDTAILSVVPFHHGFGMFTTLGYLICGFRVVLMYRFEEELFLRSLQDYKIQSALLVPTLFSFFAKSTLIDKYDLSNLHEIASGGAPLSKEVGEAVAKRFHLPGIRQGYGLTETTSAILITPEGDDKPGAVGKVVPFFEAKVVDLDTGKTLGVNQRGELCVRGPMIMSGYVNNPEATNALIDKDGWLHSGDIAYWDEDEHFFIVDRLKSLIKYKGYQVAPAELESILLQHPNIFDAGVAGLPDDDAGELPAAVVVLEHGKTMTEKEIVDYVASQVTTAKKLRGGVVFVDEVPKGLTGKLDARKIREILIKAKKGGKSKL
HSP90 inh: HSP90 inhibitors, primary screen, cell lysate, luminescence; Rabbit reticulocyte lysate, luciferase refolding luminescence, 3 h; Heat shock protein HSP 90 (rabbit reticulocyte lysate; luciferase refolding); inhibition, % at 5.6 µM; 0.91% of 290,000 active;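 active = inhibition above the screen-wide mean plus 3 SD, computed separately per campaign, cut at about 16% in these data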;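 note: inhibitors lower the luminescence because luciferase stays unfolded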
C8 TRAIL sens: viability loss with TRAIL in NB7+C8 cells, primary screen, TRAIL sensitizer project, cell-based, ATPlite luminescence | inhibition (viability loss, TRAIL sensitization), % at 10 µM | 1% of 360,000 active;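 active = compounds causing at least 50% loss of cell viability in the single-dose screen, relative to plate controls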
FLuc stim CS: FLuc activators, initial screening, artefact control for FLuc-dependent activation tests, biochemical, ATPlite luminescence. Luciferin 4-monooxygenase (Photinus pyralis), P08659. 200,000 tested, under 10 active. ATPlite luciferase biochemical, 10 min; 0 = ATP-free wells, 1 = DMSO control. AID 1027, 2008. activation factor at 10 µM;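 active = luciferase activation factor, scaled between plate controls, of at least 2 with compound at 10 µM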
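System: luciferase plus luciferin reagent, cell-free; medium: PBS as buffer for the ATP substrate; dosing: test compounds dosed from 2 mM stocks in 100% DMSO; timing: 10 min post-reagent at room temperature; measured by: luminescence measurement of luciferase light output; evaluation: luciferase activation, seen as luminescence increase over controls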
PPC-1+TRAIL kill: compounds killing PPC-1 cancer cells with TRAIL present, primary screen, TRAIL potentiator project, ATPLite luminescence, uHTS; PPC-1 cells + TRAIL, ATPLite viability luminescence; cell killing (% activity), % at 4 µM or 5 µM; 0.41% of 220,000 active; AID 1443, 2008;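 active = cell killing above 50% in the first pass at 4 µM, then a duplicate retest at 5 µM averaging 50% or more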
STAT3 inh: IL-6 driven STAT3 reporter inhibitors, primary screen, U3A cells, luciferase, luminescence, MLSCN library. inhibition, % at 5.5 µM. IL-6 STAT3-luciferase reporter; host cell line lacks STAT1. 0.89% of 190,000 active;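 active = inhibition above the mean inhibition across all screened compounds plus 3 SD, cut at about 44% in these data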
Large screens that a line does not name were inactive.

N/C(CCS(=O)(=O)c1ccc(Cl)cc1)=N\OC(=O)c1ccccc1C(F)(F)F	C8 TRAIL sens 55 (no result: FLuc inhib CS, FLuc stim CS, STAT3 inh)
O=C(Oc1ccc(/C=N/NC(=O)c2ccccn2)cc1)c1ccc(Br)cc1	none (no result: FLuc inhib CS, FLuc stim CS, PPC-1+TRAIL kill, STAT3 inh)
COc1ccc2c(=O)cc(-c3ccccc3)n(C)c2c1	C8 TRAIL sens 54.7
COc1ccc(CNC(=O)c2c(-c3c(F)cccc3Cl)noc2C)cc1	none (no result: FLuc inhib CS, FLuc stim CS, PPC-1+TRAIL kill, STAT3 inh)
CNc1ccccc1C(=O)OCC(=O)N1CCc2ccccc2C1	none (no result: FLuc inhib CS, HSP90 inh, FLuc stim CS, PPC-1+TRAIL kill, STAT3 inh)
O=C(N/N=C/c1cc(Cl)ccc1O)c1ccccc1Br	C8 TRAIL sens 53
COc1cc(OC)c(C(=O)NCC(c2cccs2)N(C)C)cc1OC (configuration not stated)	none
Cc1ccc(/C=N/OC(=O)c2nn(C)cc2Cl)cc1	FLuc inhib CS 76 (no result: PPC-1+TRAIL kill)
Cc1cc(C)nc(NC(=O)c2cc3ccccc3o2)n1	none
NC(C(=O)O)C1ON=C(Cl)C1O (configuration not stated)	C8 TRAIL sens 78 (no result: FLuc inhib CS, HSP90 inh, FLuc stim CS, PPC-1+TRAIL kill, STAT3 inh)
CC/C(=N\NC(=O)c1csc(C)c1C)c1cccs1	FLuc inhib CS 80.6, C8 TRAIL sens 50.5
N#CC(=C1C=CC(=NO)C(Cl)=C1)c1ccccc1	none (no result: FLuc inhib CS, HSP90 inh, FLuc stim CS, PPC-1+TRAIL kill, STAT3 inh)
CCOc1ccc2nc(NC(=O)c3cccc(-c4cc5ccccc5oc4=O)c3)sc2c1	C8 TRAIL sens 70.7
Cc1cc(=O)[nH]c(SCC(=O)Nc2ccccc2C)n1	none
COc1ccc(C2NN=C(c3c[nH]c4ccccc34)C2O)cc1 (configuration not stated)	none (no result: FLuc inhib CS, FLuc stim CS, PPC-1+TRAIL kill, STAT3 inh)
Cc1nnc(Cc2ccccc2)c2n[nH]c(C)c12	none (no result: FLuc inhib CS, HSP90 inh, FLuc stim CS, PPC-1+TRAIL kill, STAT3 inh)
O=C(CNC(=O)c1cccs1)c1ccc(Cl)cc1	none (no result: FLuc inhib CS, FLuc stim CS, PPC-1+TRAIL kill, STAT3 inh)
OCC1OC(n2cnc3c(NCc4ccco4)ncnc32)C(O)C1O (configuration not stated)	C8 TRAIL sens 58.8 (no result: FLuc inhib CS, HSP90 inh, FLuc stim CS, PPC-1+TRAIL kill, STAT3 inh)
Cc1onc(-c2c(Cl)cccc2Cl)c1C(=O)ONC(=O)c1ccccc1	C8 TRAIL sens 51.6 (no result: FLuc inhib CS, FLuc stim CS, STAT3 inh)
CN(C(=O)c1cccc(NC(=O)Cc2ccc(NC(=O)C3CCCN(C(=O)C4CCC4)C3)cc2)c1)C1CCC1 (configuration not stated)	none (no result: FLuc inhib CS, HSP90 inh, FLuc stim CS, PPC-1+TRAIL kill, STAT3 inh)
CC(=O)c1ccc(NC(=O)c2ccn[nH]2)cc1	FLuc inhib CS 60
Brc1ccc(-c2ccc(/C=N/Nc3nncc(-c4ccccc4)n3)o2)cc1	none
Nc1nc(N)c2c(ccc3nccc32)[nH]1	C8 TRAIL sens 80.3 (no result: FLuc inhib CS, FLuc stim CS, STAT3 inh)
Cc1ccc(OCC(=O)N2CCc3ccccc32)cc1	FLuc inhib CS 78.0
CC1=C(C(=O)Nc2ccc(CC(=O)NCc3ccc(OC(C)C)cc3)cc2)SCCO1	C8 TRAIL sens 56 (no result: FLuc inhib CS, FLuc stim CS, PPC-1+TRAIL kill, STAT3 inh)
COc1ccc(CCN2C(=O)CC(NNC(=O)c3ccccc3Br)C2=O)cc1OC (configuration not stated)	none
Cc1sc2ncnc(N=Nc3c(O)[nH]c4ccccc34)c2c1C	FLuc inhib CS 50.0
COc1ccc(NC(=O)CN2C(=O)COc3ccc(S(=O)(=O)N4CCOCC4)cc32)cc1Cl	none (no result: FLuc inhib CS, FLuc stim CS, PPC-1+TRAIL kill, STAT3 inh)
N/C(=N\OC(=O)c1cc([N+](=O)[O-])ccc1Cl)c1ccccn1	none (no result: FLuc inhib CS, FLuc stim CS, STAT3 inh)
OC[C@H]1O[C@@H](n2cnc3c(NCc4ccco4)ncnc32)[C@H](O)[C@@H]1O	none (no result: FLuc inhib CS, HSP90 inh, FLuc stim CS, PPC-1+TRAIL kill, STAT3 inh)
OCC1OC(n2cnc3c(SCc4ccccc4)ncnc32)C(O)C1O (configuration not stated)	C8 TRAIL sens 55.1 (no result: FLuc inhib CS, HSP90 inh, FLuc stim CS, PPC-1+TRAIL kill, STAT3 inh)
Cc1ccc(OCC(=O)N2CCCc3ccccc32)cc1	none
CCOC(=O)C1CCN(S(=O)(=O)c2ccc(C)cc2)CC1	none
O=C(O)c1ccc(COc2ccccc2Cl)cc1	none
CS(=O)(=O)c1nc(-c2ccccc2)cc(C(F)(F)F)n1	C8 TRAIL sens 59.0
CC(=O)c1cc(CN2CCN(C3CCN(C(C)C)CC3)C(CCO)C2)cs1 (configuration not stated)	none
Nc1nc(F)nc2c1ncn2[C@@H]1O[C@H](CO)[C@@H](O)[C@H]1O	C8 TRAIL sens 57.5 (no result: FLuc inhib CS, HSP90 inh, FLuc stim CS, PPC-1+TRAIL kill, STAT3 inh)
CCC(C)(C)C(=O)Nc1ncc(S(=O)(=O)c2ccc([N+](=O)[O-])cc2)s1	none
FC(F)(F)c1cc(Cl)c2nc(-c3ccccc3)cn2c1	C8 TRAIL sens 51.2
COc1ccc(-c2cc3ccc(OCC(=O)NCC4CCC(C(=O)O)CC4)cc3oc2=O)cc1 (configuration not stated)	C8 TRAIL sens 59 (no result: FLuc inhib CS, FLuc stim CS, PPC-1+TRAIL kill, STAT3 inh)

Screening data as filed in PubChem.
